In ChEMBL document CHEMBL4422685, “Design, synthesis and evaluation of a series of 5-methoxy-2,3-naphthalimide derivatives as AcrB inhibitors for the reversal of bacterial resistance” (Bioorg Med Chem Lett, 2019):
In brackets after ≈: the same amount, converted by molar mass. Activity calls are given as the source filed them. The rule behind the calls is not given here.

Legend:
[1] = Solubility of the compound in DMSO; type: physicochemical
Escherichia coli [2] = assay: Antimicrobial activity against AcrB deficient Escherichia coli; type: functional
[3] = target: T1, Multidrug efflux pump subunit AcrB (Escherichia coli (strain K12)) (UniProt P31224); assay: Inhibition of AcrB in wild-type drug-resistant Escherichia coli […] assessed as potentiation of tetraphenyl phosphonium chloride-induced antimicrobial activity by measuring tetraphenyl phosphonium chloride MIC at 16 ug/ml by checkerboard titration method (reference value: 1024 ug/ml)
T1 sequence (whole entry): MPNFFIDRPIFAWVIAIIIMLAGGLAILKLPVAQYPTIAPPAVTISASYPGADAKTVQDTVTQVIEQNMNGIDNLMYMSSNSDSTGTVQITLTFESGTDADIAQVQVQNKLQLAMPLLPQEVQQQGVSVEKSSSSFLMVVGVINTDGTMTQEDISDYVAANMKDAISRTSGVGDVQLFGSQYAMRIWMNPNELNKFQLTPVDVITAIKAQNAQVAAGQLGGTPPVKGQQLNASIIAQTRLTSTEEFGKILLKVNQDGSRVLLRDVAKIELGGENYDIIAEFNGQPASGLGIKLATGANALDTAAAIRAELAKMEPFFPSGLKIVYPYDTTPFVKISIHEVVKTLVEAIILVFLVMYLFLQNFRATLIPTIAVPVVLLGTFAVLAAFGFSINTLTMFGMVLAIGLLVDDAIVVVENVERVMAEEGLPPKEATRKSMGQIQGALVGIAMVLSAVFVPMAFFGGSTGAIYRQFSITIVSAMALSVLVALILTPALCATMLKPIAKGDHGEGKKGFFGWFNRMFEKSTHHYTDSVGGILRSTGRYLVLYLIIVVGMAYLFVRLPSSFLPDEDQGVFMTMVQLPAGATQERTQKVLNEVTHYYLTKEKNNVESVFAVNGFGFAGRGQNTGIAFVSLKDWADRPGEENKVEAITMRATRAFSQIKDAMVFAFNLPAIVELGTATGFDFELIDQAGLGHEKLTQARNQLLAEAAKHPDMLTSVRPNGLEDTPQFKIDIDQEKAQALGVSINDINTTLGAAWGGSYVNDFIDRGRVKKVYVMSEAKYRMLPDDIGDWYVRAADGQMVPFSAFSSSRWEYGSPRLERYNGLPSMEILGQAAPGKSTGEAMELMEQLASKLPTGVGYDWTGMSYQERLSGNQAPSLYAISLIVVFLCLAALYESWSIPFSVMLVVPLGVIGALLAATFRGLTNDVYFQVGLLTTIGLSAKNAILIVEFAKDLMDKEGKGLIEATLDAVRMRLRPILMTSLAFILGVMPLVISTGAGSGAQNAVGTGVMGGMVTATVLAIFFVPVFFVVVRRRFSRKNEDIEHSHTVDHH

[4] = target: T1, Multidrug efflux pump subunit AcrB (Escherichia coli (strain K12)); assay: Inhibition of AcrB in wild-type drug-resistant Escherichia coli […] assessed as potentiation of chloramphenicol-induced antimicrobial activity by measuring chloramphenicol MIC at 64 ug/ml by checkerboard titration method (Rvb =16 ug/ml)
Escherichia coli [5] = assay: Toxicity against wild-type drug-resistant Escherichia coli […] at 128 ug/ml; type: organism-based; conditions: in vivo
Outline: (§1)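 MIC determination against wild-type resistant E. coli BW25113 and an isogenic acrB-deleted strain; highest concentration tested 128 mg/L.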

[6] = target: T1, Multidrug efflux pump subunit AcrB (Escherichia coli (strain K12)); assay: Inhibition of AcrB in wild-type drug-resistant Escherichia coli […] assessed as potentiation of erythromycin-induced antimicrobial activity by measuring erythromycin MIC at 8 ug/ml by checkerboard titration method (reference value: 64 ug/ml)
Escherichia coli [7] = assay: Toxicity against AcrB deficient Escherichia coli AcrB lacking at 128 ug/ml; type: organism-based; conditions: in vivo; outline: as §1
[8] = target: T1, Multidrug efflux pump subunit AcrB (Escherichia coli (strain K12)); assay: Inhibition of AcrB in wild-type drug-resistant Escherichia coli […] assessed as potentiation of levofloxacin-induced antimicrobial activity by measuring levofloxacin MIC at 8 ug/ml by checkerboard titration method (reference value: 0.063 ug/ml)
[9] = target: T1, Multidrug efflux pump subunit AcrB (Escherichia coli (strain K12)); assay: Inhibition of AcrB in wild-type drug-resistant Escherichia coli […] assessed as potentiation of chloramphenicol-induced antimicrobial activity by measuring chloramphenicol MIC at 128 ug/ml by checkerboard titration method (Rvb =16 ug/ml)
[10] = target: T1, Multidrug efflux pump subunit AcrB (Escherichia coli (strain K12)); assay: Inhibition of AcrB in wild-type drug-resistant Escherichia coli […] assessed as potentiation of levofloxacin-induced antimicrobial activity by measuring levofloxacin MIC at 16 ug/ml by checkerboard titration method (reference value: 0.063 ug/ml)
[11] = target: T1, Multidrug efflux pump subunit AcrB (Escherichia coli (strain K12)); assay: Inhibition of AcrB in wild-type drug-resistant Escherichia coli […] assessed as potentiation of chloramphenicol-induced antimicrobial activity by measuring chloramphenicol MIC at 8 ug/ml by checkerboard titration method (Rvb =16 ug/ml)
[12] = target: T1, Multidrug efflux pump subunit AcrB (Escherichia coli (strain K12)); assay: Inhibition of AcrB in wild-type drug-resistant Escherichia coli […] assessed as potentiation of erythromycin-induced antimicrobial activity by measuring erythromycin MIC at 16 ug/ml by checkerboard titration method (reference value: 64 ug/ml)
[13] = target: T1, Multidrug efflux pump subunit AcrB (Escherichia coli (strain K12)); assay: Inhibition of AcrB in wild-type drug-resistant Escherichia coli […] assessed as potentiation of erythromycin-induced antimicrobial activity by measuring erythromycin MIC at 32 ug/ml by checkerboard titration method (reference value: 64 ug/ml)
[14] = target: T1, Multidrug efflux pump subunit AcrB (Escherichia coli (strain K12)); assay: Inhibition of AcrB in wild-type drug-resistant Escherichia coli […] assessed as potentiation of tetraphenyl phosphonium chloride-induced antimicrobial activity by measuring tetraphenyl phosphonium chloride MIC at 128 ug/ml by checkerboard titration method (reference value: 1024 ug/ml)
[15] = target: T1, Multidrug efflux pump subunit AcrB (Escherichia coli (strain K12)); assay: Inhibition of AcrB in wild-type drug-resistant Escherichia coli BW2113 assessed as potentiation of chloramphenicol-induced antimicrobial activity by measuring chloramphenicol MIC at 16 ug/ml by checkerboard titration method (Rvb =16 ug/ml)
[16] = target: T1, Multidrug efflux pump subunit AcrB (Escherichia coli (strain K12)); assay: Inhibition of AcrB in wild-type drug-resistant Escherichia coli […] assessed as potentiation of chloramphenicol-induced antimicrobial activity by measuring chloramphenicol MIC at 32 ug/ml by checkerboard titration method (Rvb =16 ug/ml)
[17] = target: T1, Multidrug efflux pump subunit AcrB (Escherichia coli (strain K12)); assay: Inhibition of AcrB in wild-type drug-resistant Escherichia coli […] assessed as potentiation of tetraphenyl phosphonium chloride-induced antimicrobial activity by measuring tetraphenyl phosphonium chloride MIC at 32 ug/ml by checkerboard titration method (reference value: 1024 ug/ml)
[18] = target: T1, Multidrug efflux pump subunit AcrB (Escherichia coli (strain K12)); assay: Inhibition of AcrB in wild-type drug-resistant Escherichia coli […] assessed as potentiation of levofloxacin-induced antimicrobial activity by measuring levofloxacin MIC at 32 ug/ml by checkerboard titration method (reference value: 0.063 ug/ml)
[19] = target: T1, Multidrug efflux pump subunit AcrB (Escherichia coli (strain K12)); assay: Inhibition of AcrB in wild-type drug-resistant Escherichia coli […] assessed as potentiation of erythromycin-induced antimicrobial activity by measuring erythromycin MIC at 64 ug/ml by checkerboard titration method (reference value: 64 ug/ml)
[20] = target: T1, Multidrug efflux pump subunit AcrB (Escherichia coli (strain K12)); assay: Inhibition of AcrB in wild-type drug-resistant Escherichia coli […] assessed as potentiation of levofloxacin-induced antimicrobial activity by measuring levofloxacin MIC at 64 ug/ml by checkerboard titration method (reference value: 0.063 ug/ml)
[21] = target: T1, Multidrug efflux pump subunit AcrB (Escherichia coli (strain K12)); assay: Inhibition of AcrB in wild-type drug-resistant Escherichia coli […] assessed as potentiation of tetraphenyl phosphonium chloride-induced antimicrobial activity by measuring tetraphenyl phosphonium chloride MIC at 64 ug/ml by checkerboard titration method (reference value: 1024 ug/ml)
[22] = target: T1, Multidrug efflux pump subunit AcrB (Escherichia coli (strain K12)); assay: Inhibition of AcrB in wild-type drug-resistant Escherichia coli […] assessed as potentiation of levofloxacin-induced antimicrobial activity by measuring levofloxacin MIC at 128 ug/ml by checkerboard titration method (reference value: 0.063 ug/ml)
[23] = target: T1, Multidrug efflux pump subunit AcrB (Escherichia coli (strain K12)); assay: Inhibition of AcrB in wild-type drug-resistant Escherichia coli […] assessed as potentiation of erythromycin-induced antimicrobial activity by measuring erythromycin MIC at 128 ug/ml by checkerboard titration method (reference value: 64 ug/ml)
[24] = target: T1, Multidrug efflux pump subunit AcrB (Escherichia coli (strain K12)); assay: Inhibition of AcrB in wild-type drug-resistant Escherichia coli […] assessed as potentiation of tetraphenyl phosphonium chloride-induced antimicrobial activity by measuring tetraphenyl phosphonium chloride MIC at 8 ug/ml by checkerboard titration method (reference value: 1024 ug/ml)
Escherichia coli [25] = assay: Induction of Escherichia coli outer membrane permeabilization assessed as increase in nitrocefin hydrolysis at 128 ug/ml by spectroscopic method; type: organism-based
[26] = target: T1, Multidrug efflux pump subunit AcrB (Escherichia coli (strain K12)); assay: Inhibition of AcrB in wild-type drug-resistant Escherichia coli […] assessed as reduction in glucose-induced nile red efflux at 200 uM by fluorescence assay
Outline: (§2)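 E. coli cells (wild-type resistant with active pump, acrB-deleted, or wild-type plus compound) preloaded with Nile Red before fluorescence recording. Efflux triggered at 100 s by adding 0.2% glucose. Fluorescence traces followed; experiments with different cell batches on three different days.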

[27] = target: T1, Multidrug efflux pump subunit AcrB (Escherichia coli (strain K12)); assay: Inhibition of AcrB in wild-type drug-resistant Escherichia coli […] assessed as reduction in glucose-induced nile red efflux at 500 uM by fluorescence assay; outline: as §2

CCc1ccc(N2C(=O)c3cc4cccc(OC)c4cc3C2=O)cc1
solubility [1]: Insoluble

C[C@H]1COc2c(N3CCN(C)CC3)c(F)cc3c(=O)c(C(=O)O)cn1c23.C[C@H]1COc2c(N3CCN(C)CC3)c(F)cc3c(=O)c(C(=O)O)cn1c23.O [LEVOFLOXACIN]
MIC (Escherichia coli [2]): 0.0039 µg/mL

COc1cccc2cc3c(cc12)C(=O)N(Cc1ccc(Cl)cc1)C3=O
solubility [1]: Insoluble

COc1cccc2cc3c(cc12)C(=O)N(Cc1ccc(C)cc1)C3=O
solubility [1]: Insoluble

COc1cccc2cc3c(cc12)C(=O)N(CCc1ccc(F)cc1)C3=O
solubility [1]: Insoluble

COc1cccc2cc3c(cc12)C(=O)N(Cc1ccccc1Cl)C3=O
MIC [3]: 1020 µg/mL | MIC [4]: 16 µg/mL | Activity (Escherichia coli [5]): Non-Toxic | MIC [6]: 64 µg/mL | Activity (Escherichia coli [7]): Non-Toxic | MIC [8]: 0.063 µg/mL | MIC [9]: 16 µg/mL | MIC [10]: 0.063 µg/mL | MIC [11]: 16 µg/mL | MIC [12]: 64 µg/mL | MIC [13]: 64 µg/mL | MIC [14]: 512 µg/mL | MIC [15]: 16 µg/mL | MIC [16]: 16 µg/mL | MIC [17]: 1020 µg/mL | MIC [18]: 0.063 µg/mL | MIC [19]: 64 µg/mL | MIC [20]: 0.063 µg/mL | MIC [21]: 1020 µg/mL | MIC [22]: 0.063 µg/mL | MIC [23]: 32 µg/mL | MIC [24]: 1020 µg/mL

[Cl-].c1ccc([P+](c2ccccc2)(c2ccccc2)c2ccccc2)cc1 [TETRAPHENYLPHOSPHONIUM CHLORIDE]
MIC (Escherichia coli [2]): 32 µg/mL

COc1cccc(N2C(=O)c3cc4cccc(OC)c4cc3C2=O)c1
solubility [1]: Insoluble

COc1cccc2cc3c(cc12)C(=O)N(CCc1ccccc1Cl)C3=O
solubility [1]: Insoluble

COc1cccc2cc3c(cc12)C(=O)N(Cc1ccc(F)cc1)C3=O
solubility [1]: Insoluble

COc1cccc2cc3c(cc12)C(=O)N(c1ccccc1C(F)(F)F)C3=O
solubility [1]: Insoluble

COc1cccc2cc3c(cc12)C(=O)N(c1cccc(C)c1)C3=O
solubility [1]: Insoluble

COc1cccc2cc3c(cc12)C(=O)N(C(C)(C)C)C3=O
Activity (Escherichia coli [25]): Non-Toxic | MIC [3]: 1020 µg/mL | MIC [4]: 16 µg/mL | Activity (Escherichia coli [5]): Non-Toxic | MIC [6]: 64 µg/mL | Activity (Escherichia coli [7]): Non-Toxic | MIC [8]: 0.063 µg/mL | MIC [9]: 16 µg/mL | MIC [10]: 0.063 µg/mL | inhibition [26]: Active | MIC [11]: 16 µg/mL | MIC [12]: 64 µg/mL | inhibition [27]: 100% | MIC [13]: 64 µg/mL | MIC [14]: 512 µg/mL | MIC [15]: 16 µg/mL | MIC [16]: 16 µg/mL | MIC [17]: 1020 µg/mL | MIC [18]: 0.063 µg/mL | MIC [19]: 32 µg/mL | MIC [20]: 0.063 µg/mL | MIC [21]: 1020 µg/mL | MIC [22]: 0.063 µg/mL | MIC [23]: 32 µg/mL | MIC [24]: 1020 µg/mL

CCCCc1ccc(N2C(=O)c3cc4cccc(OC)c4cc3C2=O)cc1
solubility [1]: Insoluble

CC[C@H]1OC(=O)[C@H](C)[C@@H](O[C@H]2C[C@@](C)(OC)[C@@H](O)[C@H](C)O2)[C@H](C)[C@@H](O[C@@H]2O[C@H](C)C[C@H](N(C)C)[C@H]2O)[C@](C)(O)C[C@@H](C)C(=O)[C@H](C)[C@@H](O)[C@]1(C)O [ERYTHROMYCIN]
MIC (Escherichia coli [2]): 64 µg/mL (≈ 87.2 µM)

COc1ccccc1N1C(=O)c2cc3cccc(OC)c3cc2C1=O
solubility [1]: Insoluble

COc1cccc2cc3c(cc12)C(=O)N(c1ccc(C(C)C)cc1)C3=O
solubility [1]: Insoluble
